# Assay results reported in ChEMBL document CHEMBL1126731, “Structure-activity relationship studies with symmetric naphthalenesulfonic acid derivatives. Synthesis and influence of spacer and naphthalenesulfonic acid moiety on anti-HIV-1 activity” (J Med Chem, 1993).
# Key:
# [1] = tested on: Human immunodeficiency virus 1; test: Cytotoxicity against HIV-1 (HTLV-IIIB) in MT-4 cells; type: functional; settings: Human immunodeficiency virus 1, MT4
# Summary of the method: (§1)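 MT-4 cells were infected with the HIV-1 strain named in the line and cultured with the test compound for 4 days. Viable cells were then counted by the MTT method. EC50 is the 50% effective antiviral concentration and CC50 the 50% cytotoxic concentration, each the mean of at least two separate experiments.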
# [2] = tested on: Human immunodeficiency virus 1; test: Antiviral activity against HIV-1 (HTLV-IIIB) in MT-4 cells; type: functional, organism-based; settings: Human immunodeficiency virus 1, MT4; summary of the method: as §1
# MT4 [3] = test: Cytotoxicity against HIV-1 in MT-4 cells was evaluated by using a clinical strain (HE); type: functional; settings: Homo sapiens; summary of the method: as §1
# MT4 [4] = test: Antiviral activity against HIV-1 in MT-4 cells was evaluated by using a clinical strain (HE); type: functional, cell-based; settings: Homo sapiens; summary of the method: as §1
# MOLT-4 [5] = test: Percentage inhibition of HIV-1-induced giant cell (syncytia) formation using MOLT-4 cell at 500 uM; type: functional; settings: Homo sapiens
# Summary of the method: (§2)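 MOLT-4 cells (5×10^4/well) were cocultured with an equal number of chronically infected MOLT-4/HTLV-III_B cells at various compound concentrations for 24 h. Cell clusters were then broken by gentle pipetting, and giant cells were counted under the microscope.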
# MOLT-4 [6] = test: Percentage inhibition of HIV-1-induced giant cell (syncytia) formation using MOLT-4 cell at 4 uM; type: functional; settings: Homo sapiens; summary of the method: as §2
# MOLT-4 [7] = test: Percentage inhibition of HIV-1-induced giant cell (syncytia) formation using MOLT-4 cell at 100 uM; type: functional; settings: Homo sapiens; summary of the method: as §2
# MOLT-4 [8] = test: Percentage inhibition of HIV-1-induced giant cell (syncytia) formation using MOLT-4 cell at 0.8 uM; type: functional; settings: Homo sapiens; summary of the method: as §2
# MOLT-4 [9] = test: Inhibition of HIV-1-induced giant cell (syncytia) formation using MOLT-4 cell; type: functional, cell-based; settings: Homo sapiens; summary of the method: as §2
# MOLT-4 [10] = test: Percentage inhibition of HIV-1-induced giant cell (syncytia) formation using MOLT-4 cell at 20 uM; type: functional; settings: Homo sapiens; summary of the method: as §2
# [11] = tested on: Human immunodeficiency virus 1; test: Antiviral concentration against HIV-1 (HTLV-IIIB) in peripheral blood lymphocytes; type: functional, organism-based
# [12] = tested on: Human immunodeficiency virus 1; test: Cytotoxic concentration against HIV-1 (HTLV-IIIB) in peripheral blood lymphocytes; type: functional
structure (smiles),measurement,setting,value
O=C(O)c1cc(NS(=O)(=O)c2cccc3c(S(=O)(=O)Nc4cc(C(=O)O)c(O)c(S(=O)(=O)O)c4)cccc23)cc(S(=O)(=O)O)c1O,CC50,[1],> 500 µM
same,EC50,[2],52.5 µM
O=S(=O)(O)c1ccc2cc(OS(=O)(=O)c3ccc(-c4ccc(S(=O)(=O)Oc5cc6ccc(S(=O)(=O)O)cc6cc5S(=O)(=O)O)cc4)cc3)c(S(=O)(=O)O)cc2c1,CC50,[1],> 500 µM
same,EC50,[2],43 µM
Nc1cc(S(=O)(=O)O)cc2cc(S(=O)(=O)O)cc(O)c12,CC50,[1],> 529 µM
same,EC50,[2],> 529 µM
O=C(O)c1cc(NS(=O)(=O)c2ccc(-c3ccc(S(=O)(=O)Nc4cc(C(=O)O)c(O)c(S(=O)(=O)O)c4)cc3)cc2)cc(S(=O)(=O)O)c1O,CC50,MT4 [3],> 100 µM
same,EC50,MT4 [4],7.5 µM
same,inhibition at 500 µM,MOLT-4 [5],100%
same,CC50,[1],247 µM
same,inhibition at 4 µM,MOLT-4 [6],0%
same,inhibition at 100 µM,MOLT-4 [7],94%
same,inhibition at 0.8 µM,MOLT-4 [8],3%
same,EC50,[2],52.5 µM
same,IC50,MOLT-4 [9],37 µM
same,inhibition at 20 µM,MOLT-4 [10],22%
O=C(CCC(=O)Nc1ccc(S(=O)(=O)O)c2ccccc12)Nc1ccc(S(=O)(=O)O)c2ccccc12,CC50,[1],> 500 µM
same,EC50,[2],> 500 µM
Cc1ccc(C(=O)Nc2ccc(S(=O)(=O)O)c3cc(S(=O)(=O)O)cc(S(=O)(=O)O)c23)cc1NC(=O)c1cccc(NC(=O)Nc2cccc(C(=O)Nc3cc(C(=O)Nc4ccc(S(=O)(=O)O)c5cc(S(=O)(=O)O)cc(S(=O)(=O)O)c45)ccc3C)c2)c1 [SURAMIN],CC50,MT4 [3],47 µM
same,EC50,MT4 [4],8 µM
Cc1ccc(C(=O)Nc2ccc(S(=O)(=O)O)c3cc(S(=O)(=O)O)cc(S(=O)(=O)O)c23)cc1NC(=O)c1cccc(NC(=O)Nc2cccc(C(=O)Nc3cc(C(=O)Nc4ccc(S(=O)(=O)O)c5cc(S(=O)(=O)O)cc(S(=O)(=O)O)c45)ccc3C)c2)c1 [SURAMIN HEXASODIUM],CC50,[1],250 µM
same,EC50,[2],8.2 µM
O=C(CCCCCCCCC(=O)Nc1cc(S(=O)(=O)O)cc2cc(S(=O)(=O)O)cc(O)c12)Nc1cc(S(=O)(=O)O)cc2cc(S(=O)(=O)O)cc(O)c12 [listing 1 of 2 here],inhibition at 500 µM,MOLT-4 [5],100%
same,CC50,[1],> 100 µM
same,inhibition at 4 µM,MOLT-4 [6],30%
same,inhibition at 100 µM,MOLT-4 [7],100%
same,inhibition at 0.8 µM,MOLT-4 [8],0%
same,EC50,[2],3.9 µM
same,IC50,MOLT-4 [9],29 µM
same,inhibition at 20 µM,MOLT-4 [10],35%
Nc1ccc2cc(S(=O)(=O)O)cc(S(=O)(=O)O)c2c1,CC50,[1],> 500 µM
same,EC50,[2],> 500 µM
Nc1ccc(S(=O)(=O)O)c2ccccc12,CC50,[1],> 500 µM
same,EC50,[2],> 500 µM
O=C(CCCCCCCCC(=O)Nc1cc(S(=O)(=O)O)cc2cc(S(=O)(=O)O)cc(O)c12)Nc1cc(S(=O)(=O)O)cc2cc(S(=O)(=O)O)cc(O)c12 [listing 2 of 2 here],CC50,MT4 [3],> 100 µM
same,EC50,MT4 [4],3.9 µM
O=C(CCCCCC(=O)Nc1ccc(S(=O)(=O)O)c2cccc(S(=O)(=O)O)c12)Nc1ccc(S(=O)(=O)O)c2cccc(S(=O)(=O)O)c12,CC50,[1],> 500 µM
same,EC50,[2],143 µM
O=C(CCCCCCCCC(=O)Nc1ccc(S(=O)(=O)O)c2ccccc12)Nc1ccc(S(=O)(=O)O)c2ccccc12,CC50,[1],> 500 µM
same,EC50,[2],> 500 µM
O=S(=O)(O)c1cc(S(=O)(=O)O)c2cc(OS(=O)(=O)c3ccc(-c4ccc(S(=O)(=O)Oc5ccc6cc(S(=O)(=O)O)cc(S(=O)(=O)O)c6c5)cc4)cc3)ccc2c1,CC50,[1],224 µM
same,EC50,[2],40 µM
O=S(=O)(O)c1cccc2ccc(OS(=O)(=O)c3cccc4c(S(=O)(=O)Oc5ccc6cccc(S(=O)(=O)O)c6c5)cccc34)cc12,CC50,[1],144 µM
same,EC50,[2],> 55 µM
Nc1ccc(S(=O)(=O)O)c2cccc(S(=O)(=O)O)c12,CC50,[1],> 500 µM
same,EC50,[2],> 500 µM
O=S(=O)(O)c1cc(S(=O)(=O)O)c2cc(NS(=O)(=O)c3ccc(-c4ccc(S(=O)(=O)Nc5ccc6cc(S(=O)(=O)O)cc(S(=O)(=O)O)c6c5)cc4)cc3)ccc2c1,CC50,MT4 [3],> 100 µM
same,EC50,MT4 [4],8.1 µM
same,inhibition at 500 µM,MOLT-4 [5],100%
same,CC50,[1],> 500 µM
same,inhibition at 4 µM,MOLT-4 [6],21%
same,inhibition at 100 µM,MOLT-4 [7],100%
same,inhibition at 0.8 µM,MOLT-4 [8],6%
same,EC50,[2],29.5 µM
same,IC50,MOLT-4 [9],29 µM
same,inhibition at 20 µM,MOLT-4 [10],34%
O=S(=O)(O)c1cc(S(=O)(=O)O)c2cc(NS(=O)(=O)c3cccc4c(S(=O)(=O)Nc5ccc6cc(S(=O)(=O)O)cc(S(=O)(=O)O)c6c5)cccc34)ccc2c1,CC50,[1],> 500 µM
same,EC50,[2],14 µM
O=C(CCCCCCCCCCC(=O)Nc1ccc(S(=O)(=O)O)c2cccc(S(=O)(=O)O)c12)Nc1ccc(S(=O)(=O)O)c2cccc(S(=O)(=O)O)c12,CC50,[1],> 500 µM
same,EC50,[2],46 µM
O=S(=O)(O)c1cccc2ccc(OS(=O)(=O)c3ccc(-c4ccc(S(=O)(=O)Oc5ccc6cccc(S(=O)(=O)O)c6c5)cc4)cc3)cc12,CC50,[1],100 µM
same,EC50,[2],> 100 µM
O=S(=O)(O)c1cc(S(=O)(=O)O)c2cc(O)ccc2c1,CC50,[1],> 500 µM
same,EC50,[2],> 500 µM
O=C(CCCCCCC(=O)Nc1cc(S(=O)(=O)O)cc2cc(S(=O)(=O)O)cc(O)c12)Nc1cc(S(=O)(=O)O)cc2cc(S(=O)(=O)O)cc(O)c12 [listing 1 of 2 here],EC50,[11],1.3 µM
same,inhibition at 500 µM,MOLT-4 [5],100%
same,CC50,[1],360 µM
same,inhibition at 4 µM,MOLT-4 [6],31%
same,inhibition at 100 µM,MOLT-4 [7],100%
same,inhibition at 0.8 µM,MOLT-4 [8],6%
same,CC50,[12],20 µM
same,EC50,[2],2.9 µM
same,IC50,MOLT-4 [9],6.4 µM
same,inhibition at 20 µM,MOLT-4 [10],96%
O=S(=O)(O)c1cc(S(=O)(=O)O)c2cc(OS(=O)(=O)c3cccc4c(S(=O)(=O)Oc5ccc6cc(S(=O)(=O)O)cc(S(=O)(=O)O)c6c5)cccc34)ccc2c1,CC50,[1],> 500 µM
same,EC50,[2],> 168 µM
O=C(CCCCCCCCC(=O)Nc1ccc(S(=O)(=O)O)c2cccc(S(=O)(=O)O)c12)Nc1ccc(S(=O)(=O)O)c2cccc(S(=O)(=O)O)c12,CC50,[1],> 500 µM
same,EC50,[2],66.5 µM
O=C(CCCCCCCCCCC(=O)Nc1cc(S(=O)(=O)O)cc2cc(S(=O)(=O)O)cc(O)c12)Nc1cc(S(=O)(=O)O)cc2cc(S(=O)(=O)O)cc(O)c12,CC50,MT4 [3],> 100 µM
same,EC50,MT4 [4],12.5 µM
same,inhibition at 500 µM,MOLT-4 [5],100%
same,CC50,[1],430 µM
same,inhibition at 4 µM,MOLT-4 [6],11%
same,inhibition at 100 µM,MOLT-4 [7],100%
same,inhibition at 0.8 µM,MOLT-4 [8],0%
same,EC50,[2],44 µM
same,IC50,MOLT-4 [9],26 µM
same,inhibition at 20 µM,MOLT-4 [10],40%
O=C(CCCCCCC(=O)Nc1cc(S(=O)(=O)O)cc2cc(S(=O)(=O)O)cc(O)c12)Nc1cc(S(=O)(=O)O)cc2cc(S(=O)(=O)O)cc(O)c12 [listing 2 of 2 here],CC50,MT4 [3],> 100 µM
same,EC50,MT4 [4],2.2 µM
O=C(O)c1cc(NS(=O)(=O)c2cc(S(=O)(=O)Nc3cc(C(=O)O)c(O)c(S(=O)(=O)O)c3)cc(S(=O)(=O)Nc3cc(C(=O)O)c(O)c(S(=O)(=O)O)c3)c2)cc(S(=O)(=O)O)c1O,CC50,[1],> 500 µM
same,EC50,[2],11 µM
O=S(=O)(O)c1cc(O)c2c(NS(=O)(=O)c3ccc(-c4ccc(S(=O)(=O)Nc5cc(S(=O)(=O)O)cc6cc(S(=O)(=O)O)cc(O)c56)cc4)cc3)cc(S(=O)(=O)O)cc2c1,EC50,[11],9.2 µM
same,CC50,[1],320 µM
same,CC50,[12],38 µM
same,EC50,[2],8.3 µM
O=C(Nc1ccc(S(=O)(=O)O)c2cccc(S(=O)(=O)O)c12)c1ccc(C(=O)Nc2ccc(S(=O)(=O)O)c3cccc(S(=O)(=O)O)c23)cc1,CC50,[1],> 500 µM
same,EC50,[2],> 197 µM
O=C(CCCCCCC(=O)Nc1ccc(S(=O)(=O)O)c2cccc(S(=O)(=O)O)c12)Nc1ccc(S(=O)(=O)O)c2cccc(S(=O)(=O)O)c12,CC50,[1],> 500 µM
same,EC50,[2],242 µM
Cc1cc(C)c(S(=O)(=O)Nc2cc(C(=O)O)c(O)c(S(=O)(=O)O)c2)c(C)c1S(=O)(=O)Nc1cc(C(=O)O)c(O)c(S(=O)(=O)O)c1,CC50,[1],> 500 µM
same,EC50,[2],57 µM
O=C(CCCCCCC(=O)Nc1ccc(S(=O)(=O)O)c2ccccc12)Nc1ccc(S(=O)(=O)O)c2ccccc12,CC50,[1],> 500 µM
same,EC50,[2],> 500 µM
O=S(=O)(O)c1ccc2cc(NS(=O)(=O)c3ccc(-c4ccc(S(=O)(=O)Nc5cc6ccc(S(=O)(=O)O)cc6cc5S(=O)(=O)O)cc4)cc3)c(S(=O)(=O)O)cc2c1,CC50,[1],> 500 µM
same,EC50,[2],41 µM
